The subject of one data set is Mus musculus. Kind of data set: Blood level after oral administration in mice (50 mg/kg) was determined by bioassay procedure and represent total activity present in the serum. Format: ADME, organism-based. Conditions: in vivo. In outline:
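Single oral dose of 50 mg/kg to mice. Blood taken from groups of six mice at 0.5, 1, 2 and 4 h after dosing. Serum levels measured by disk agar diffusion bioassay with Bacillus subtilis ATCC 6633 on Seed Agar, plates incubated 18 h at 37 °C, giving total activity in serum. AUC 0-4 h expressed as μg/mL […].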

Another data set deals with Bacillus cereus. Kind of data set: Minimum inhibitory concentration (MIC) preventing growth of Bacillus cereus. Format: functional.
Another data set has as its system Bacillus subtilis. Kind of data set: Minimum inhibitory concentration (MIC) preventing growth of Bacillus subtilis. Format: functional.
Data set [1] deals with Escherichia coli. In words: Minimum inhibitory concentration (MIC)preventing growth of Escherichia coli. Format: functional.
Another data set has as its system Klebsiella pneumoniae. Kind of data set: Minimum inhibitory concentration (MIC)preventing growth of Klebsiella pneumoniae. Format: functional.
The subject of a further data set is Morganella morganii. Kind of data set: Minimum inhibitory concentration (MIC) preventing growth of Morganella morganii. It counts as functional.
A further data set concerns Proteus vulgaris. Kind of data set: Minimum inhibitory concentration (MIC) preventing growth of Proteus vulgaris. Format: functional.
Data set [2] deals with Staphylococcus epidermidis. Kind of data set: Minimum inhibitory concentration (MIC) preventing growth of Staphylococcus epidermidis. It counts as functional.
Data set [3] has as its system Staphylococcus aureus. In words: Minimum inhibitory concentration (MIC) preventing growth of […]. Format: functional.
The test system of a further data set is Enterococcus faecalis. Kind of data set: Minimum inhibitory concentration (MIC) preventing growth of Streptococcus faecalis ATCC 10541. It counts as functional.
Another data set relates to Enterobacter cloacae. Kind of data set: Minimum inhibitory concentration (MIC)preventing growth of Enterobacter cloacae. It counts as functional.
For data set [4], the system named is Pseudomonas aeruginosa. In words: Minimum inhibitory concentration (MIC)preventing growth of Pseudomonas aeruginosa. Format: functional.
Data set [5] relates to Escherichia coli. In words: Efficacy on systemic infections after oral administration in mice was determined against Escherichia coli HM-42. It counts as functional. In a few lines:
(§1)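 Mouse protection test using 4 groups of 10 mice. Mice were infected intraperitoneally with a bacterial suspension slightly above LD100. A single oral dose was given immediately after infection, with four doses, one per group, chosen from in vitro activity. Survival was scored after one week, and ED50 (total mg/kg protecting 50% of mice) was interpolated from group survival rates.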

Data set [6] deals with Pseudomonas aeruginosa. In words: Efficacy on systemic infections after oral administration in mice was determined against Pseudomonas aeruginosa HS-116. Format: functional. In outline:
as §1

Data set [7] has as its system Staphylococcus aureus. In words: Efficacy on systemic infections after oral administration in mice was determined against […] HS-93. It counts as functional. In outline:
as §1

Values after ≈ are worked out from the molar mass of the structure shown.

The AUC is concentration integrated over time. Read a high AUC as high exposure. By MIC is commonly meant the lowest concentration that inhibits growth of the organism. Higher therefore signals weaker potency. For `CC1(N)CN(c2nc3c(cc2F)c(=O)c(C(=O)O)cn3C(C)(C)C)C1`, the AUC with Mus musculus was 11300 ng·h/mL. The MIC in the data set on Bacillus cereus amounted to 0.12 µg/mL (≈ 0.344 µM); against Bacillus subtilis, 0.015 µg/mL (≈ 0.0431 µM); in the data set with Escherichia coli [1], 0.06 µg/mL (≈ 0.172 µM); against Klebsiella pneumoniae, 0.015 µg/mL (≈ 0.0431 µM); in the data set on Morganella morganii it was 0.12 µg/mL (≈ 0.344 µM); against Proteus vulgaris it was 0.25 µg/mL (≈ 0.718 µM). For the same compound, the MIC is 0.12 µg/mL (≈ 0.344 µM) in data set [2]; 0.12 µg/mL (≈ 0.344 µM) against Staphylococcus aureus [3]; 1 µg/mL (≈ 2.87 µM) against Enterococcus faecalis; 0.12 µg/mL (≈ 0.344 µM) in the data set with Enterobacter cloacae; 2 µg/mL (≈ 5.74 µM) with Pseudomonas aeruginosa [4].

What is called ED50 is the dose at which the effect has come halfway, by size or by number of responders. Low readings indicate greater potency, high ones weaker potency. In the data set with Mus musculus, `CNC1CN(c2c(F)cc3c(=O)c(C(=O)O)cn(-c4ccc(F)cc4F)c3c2Cl)C1` showed an AUC of 15300 ng·h/mL. Further, the minimum inhibitory concentration (MIC) with Bacillus cereus amounted to 0.06 µg/mL (≈ 0.137 µM); in the data set on Bacillus subtilis it was 0.015 µg/mL (≈ 0.0343 µM); in the data set with Escherichia coli [1] it was 0.015 µg/mL (≈ 0.0343 µM); in the data set on Klebsiella pneumoniae it was 0.12 µg/mL (≈ 0.274 µM); against Morganella morganii it was 0.12 µg/mL (≈ 0.274 µM); against Proteus vulgaris, 0.12 µg/mL (≈ 0.274 µM). Besides, the MIC in data set [2] was 0.06 µg/mL (≈ 0.137 µM); with Staphylococcus aureus [3], 0.015 µg/mL (≈ 0.0343 µM); in the data set on Enterococcus faecalis, 0.12 µg/mL (≈ 0.274 µM); with Enterobacter cloacae, 0.12 µg/mL (≈ 0.274 µM); in the data set on Pseudomonas aeruginosa [4] it was 0.25 µg/mL (≈ 0.571 µM). In addition, the ED50 was found to be 1.3 mg/kg in the data set on Escherichia coli [5], 30 mg/kg in the data set with Pseudomonas aeruginosa [6] and 1.3 mg/kg in the data set on Staphylococcus aureus [7].

For `CC1(N)CN(c2c(F)cc3c(=O)c(C(=O)O)cn(C4CC4)c3c2Cl)C1`, the AUC in the data set with Mus musculus is 2800 ng·h/mL. Besides, the MIC stood at 0.06 µg/mL (≈ 0.164 µM) in the data set with Bacillus cereus; 0.06 µg/mL (≈ 0.164 µM) in the data set with Bacillus subtilis; 0.03 µg/mL (≈ 0.082 µM) with Escherichia coli [1]; 0.03 µg/mL (≈ 0.082 µM) with Klebsiella pneumoniae; 0.03 µg/mL (≈ 0.082 µM) against Morganella morganii; 0.12 µg/mL (≈ 0.328 µM) against Proteus vulgaris. Also, the MIC was 0.06 µg/mL (≈ 0.164 µM) in [2]; 0.06 µg/mL (≈ 0.164 µM) with Staphylococcus aureus [3]; 0.25 µg/mL (≈ 0.683 µM) in the data set with Enterococcus faecalis; 0.03 µg/mL (≈ 0.082 µM) in the data set with Enterobacter cloacae; 0.25 µg/mL (≈ 0.683 µM) against Pseudomonas aeruginosa [4]. Also, the ED50 in the data set on Escherichia coli [5] was 2 mg/kg; in the data set with Pseudomonas aeruginosa [6], 59.8 mg/kg; in the data set with Staphylococcus aureus [7] it was 4.1 mg/kg.

`CC1(N)CN(c2c(F)cc3c(=O)c(C(=O)O)cn(-c4ccc(F)cc4F)c3c2Cl)C1` showed an AUC in the data set on Mus musculus of 23300 ng·h/mL. For the same compound, the MIC turned out to be 0.06 µg/mL (≈ 0.137 µM) against Bacillus cereus; 0.03 µg/mL (≈ 0.0685 µM) in the data set with Bacillus subtilis; 0.03 µg/mL (≈ 0.0685 µM) against Escherichia coli [1]; 0.03 µg/mL (≈ 0.0685 µM) in the data set with Klebsiella pneumoniae; 0.25 µg/mL (≈ 0.571 µM) in the data set on Morganella morganii; 0.12 µg/mL (≈ 0.274 µM) in the data set with Proteus vulgaris. Moreover, the minimum inhibitory concentration (MIC) in [2] amounted to 0.06 µg/mL (≈ 0.137 µM); with Staphylococcus aureus [3] it was 0.06 µg/mL (≈ 0.137 µM); in the data set with Enterococcus faecalis, 0.25 µg/mL (≈ 0.571 µM); in the data set on Enterobacter cloacae it was 0.12 µg/mL (≈ 0.274 µM); with Pseudomonas aeruginosa [4] it was 0.5 µg/mL (≈ 1.14 µM). For the same compound, the figures for the 50% effective dose (ED50) with Escherichia coli [5], in the data set with Pseudomonas aeruginosa [6] and with Staphylococcus aureus [7] were 1.5 mg/kg, 43 mg/kg and 1.2 mg/kg, respectively.

`CC1(N)CN(c2nc3c(cc2F)c(=O)c(C(=O)O)cn3-c2ccc(F)cc2)C1` yielded an AUC in the data set with Mus musculus of 33000 ng·h/mL. Also, the MIC amounted to 0.25 µg/mL (≈ 0.647 µM) against Bacillus cereus; 0.06 µg/mL (≈ 0.155 µM) in the data set with Bacillus subtilis; 0.06 µg/mL (≈ 0.155 µM) against Escherichia coli [1]; 0.06 µg/mL (≈ 0.155 µM) against Klebsiella pneumoniae; 0.12 µg/mL (≈ 0.311 µM) in the data set on Morganella morganii; 1 µg/mL (≈ 2.59 µM) with Proteus vulgaris. The MIC was found to be 0.25 µg/mL (≈ 0.647 µM) in [2]; 0.25 µg/mL (≈ 0.647 µM) in the data set with Staphylococcus aureus [3]; 4 µg/mL (≈ 10.4 µM) in the data set on Enterococcus faecalis; 0.06 µg/mL (≈ 0.155 µM) against Enterobacter cloacae; 2 µg/mL (≈ 5.18 µM) in the data set on Pseudomonas aeruginosa [4]. In addition, the figures for the ED50 in the data set on Escherichia coli [5], in the data set with Pseudomonas aeruginosa [6] and in the data set with Staphylococcus aureus [7] were 1.3 mg/kg, 82.7 mg/kg and 7.5 mg/kg, respectively.

In the data set on Mus musculus, `CNC1(C)CN(c2nc3c(cc2F)c(=O)c(C(=O)O)cn3C2CC2)C1` showed an AUC of 22900 ng·h/mL. Also, the minimum inhibitory concentration (MIC) was 0.12 µg/mL (≈ 0.346 µM) in the data set with Bacillus cereus; 0.03 µg/mL (≈ 0.0866 µM) against Bacillus subtilis; 0.03 µg/mL (≈ 0.0866 µM) in the data set with Escherichia coli [1]; 0.03 µg/mL (≈ 0.0866 µM) with Klebsiella pneumoniae; 0.06 µg/mL (≈ 0.173 µM) with Morganella morganii; 0.25 µg/mL (≈ 0.722 µM) with Proteus vulgaris. The MIC came out at 0.25 µg/mL (≈ 0.722 µM) in [2]; 0.25 µg/mL (≈ 0.722 µM) in the data set with Staphylococcus aureus [3]; 1 µg/mL (≈ 2.89 µM) against Enterococcus faecalis; 0.06 µg/mL (≈ 0.173 µM) against Enterobacter cloacae; 1 µg/mL (≈ 2.89 µM) in the data set with Pseudomonas aeruginosa [4]. Besides, the ED50 with Escherichia coli [5] stood at 3 mg/kg; with Pseudomonas aeruginosa [6], 102 mg/kg; in the data set with Staphylococcus aureus [7], 9.6 mg/kg.

Turning to `CCNCC1CN(c2c(F)cc3c(=O)c(C(=O)O)cn(C4CC4)c3c2F)C1`, in the data set with Mus musculus, the AUC was 14100 ng·h/mL. Also, the MIC in the data set on Bacillus cereus amounted to 0.5 µg/mL (≈ 1.32 µM); in the data set with Bacillus subtilis, 0.06 µg/mL (≈ 0.159 µM); against Escherichia coli [1], 0.25 µg/mL (≈ 0.662 µM); against Klebsiella pneumoniae, 0.06 µg/mL (≈ 0.159 µM); in the data set on Morganella morganii, 0.25 µg/mL (≈ 0.662 µM); in the data set on Proteus vulgaris, 1 µg/mL (≈ 2.65 µM). Moreover, the MIC came to 0.25 µg/mL (≈ 0.662 µM) in data set [2]; 0.5 µg/mL (≈ 1.32 µM) in the data set with Staphylococcus aureus [3]; 0.5 µg/mL (≈ 1.32 µM) with Enterococcus faecalis; 0.25 µg/mL (≈ 0.662 µM) with Enterobacter cloacae; 4 µg/mL (≈ 10.6 µM) in the data set with Pseudomonas aeruginosa [4].

The values are drawn from ChEMBL document CHEMBL1126625, “7-Azetidinylquinolones as antibacterial agents. Synthesis and structure-activity relationships” (J Med Chem, 1993).
